The list is not random: actives were taken first. Their share in the collection is about 2.3%.
TRPC6 inhibitor = mouse TRPC6 channel inhibitors, primary screen, cell-based, HEK293, membrane potential dye; ACh-evoked depolarization; hits give low values; 1.1% of 310,000 active; B-score at 10 µM;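 active = B-score under library mean minus 3 SD, initial fluorescence not abnormally high, positive integrated signal ratio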;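 also: B-score derived from integrated fluorescence ratio over the kinetic read; more negative B-score means stronger inhibition of depolarization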
TRPC4 agonist = activators of mouse TRPC4 channel, primary screen, Fluo4 calcium, HEK293 TRPC4beta/mu-opioid cells | Short transient receptor potential channel 4 (Mus musculus), Q9QUQ5 | Fluo4 calcium fluorescence; hits give high values | B-score at 10 µM | 0.49% of 310,000 active;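 active = B-score above 5 SD of library B-scores, and initial fluorescence ratio not above library mean plus 5 SD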;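 also: positive B-score marks a calcium rise read as TRPC4 activation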
Target sequence (Q9QUQ5 whole entry, looked up): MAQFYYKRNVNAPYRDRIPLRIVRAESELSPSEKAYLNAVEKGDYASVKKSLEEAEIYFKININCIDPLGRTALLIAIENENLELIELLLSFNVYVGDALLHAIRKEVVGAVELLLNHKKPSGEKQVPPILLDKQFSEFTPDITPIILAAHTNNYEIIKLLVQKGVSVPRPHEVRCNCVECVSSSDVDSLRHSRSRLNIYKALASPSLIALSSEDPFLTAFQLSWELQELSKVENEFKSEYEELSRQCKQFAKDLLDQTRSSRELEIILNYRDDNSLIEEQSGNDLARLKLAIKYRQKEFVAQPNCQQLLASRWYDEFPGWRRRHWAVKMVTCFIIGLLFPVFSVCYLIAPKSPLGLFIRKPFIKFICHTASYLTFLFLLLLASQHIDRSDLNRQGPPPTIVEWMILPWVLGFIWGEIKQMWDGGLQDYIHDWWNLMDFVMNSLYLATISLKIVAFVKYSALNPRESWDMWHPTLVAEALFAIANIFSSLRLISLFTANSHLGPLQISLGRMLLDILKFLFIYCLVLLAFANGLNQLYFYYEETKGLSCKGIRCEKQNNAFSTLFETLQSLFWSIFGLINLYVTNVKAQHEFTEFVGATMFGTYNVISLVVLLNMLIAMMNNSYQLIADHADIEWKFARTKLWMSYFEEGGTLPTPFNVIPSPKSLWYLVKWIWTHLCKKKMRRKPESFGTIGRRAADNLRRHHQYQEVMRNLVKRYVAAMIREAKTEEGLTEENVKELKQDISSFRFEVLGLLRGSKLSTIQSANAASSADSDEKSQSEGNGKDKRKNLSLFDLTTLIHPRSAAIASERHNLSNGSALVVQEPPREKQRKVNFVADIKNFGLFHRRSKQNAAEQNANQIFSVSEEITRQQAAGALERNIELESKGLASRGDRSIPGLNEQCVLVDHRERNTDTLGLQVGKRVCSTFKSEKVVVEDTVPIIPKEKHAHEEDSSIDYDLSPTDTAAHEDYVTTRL
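Incubation: 45 min room-temperature Fluo4 loading, 110 s read / System: HEK293 cells stably co-expressing mouse TRPC4beta and mu-opioid receptor / Signal: Fluo4 fluorescence, kinetic / Control set: buffer (low) and maximal DAMGO (high) / Measure: integrated baseline-normalised fluorescence ratio, converted to per-well B score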
TRPC4 block = inhibitors of mouse TRPC4 channel, primary screen, Fluo4 calcium, HEK293 TRPC4beta/mu-opioid cells; DAMGO-evoked Fluo4 calcium flux; hits give low values; 0.39% of 300,000 active; AID 2247, 2010; B-score at 10 µM;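 active = B-score over 3 SD under the library average, no early fluorescence shift, positive overall ratio signal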
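Material: HEK293 cells with stable TRPC4beta plus mu-opioid receptor expression / Probe or stimulus: DAMGO in two steps, submaximal then maximal / Compound: single concentration per test compound / Technique: kinetic Fluo4 fluorescence imaging of calcium influx / Read-out: per-well B score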
TRPC6 activator = mouse TRPC6 channel activators, primary screen, cell-based, HEK293, membrane potential dye. HEK293-TRPC6 membrane potential dye fluorescence; hits give high values. B-score at 10 µM. 0.13% of 310,000 active. AID 2550, 2010;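 active = B-score of the integrated fluorescence ratio above library mean plus 3 SD, and starting fluorescence ratio within library mean plus 5 SD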;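 also: higher score means more depolarization so channel activation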
TRPC4 potent = positive allosteric modulators of TRPC4, primary screen, cell-based, mouse TRPC4beta, HEK293 mu-opioid, Fluo-4 calcium; Short transient receptor potential channel 4 (Mus musculus), Q9QUQ5; DAMGO EC20, Fluo-4 Ca2+ flux; hits give high values; B-score at 10 µM; 0.42% of 310,000 active;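 active = B-score of calcium response area above 5 SD of library B-scores, with initial fluorescence ratio within 5 SD of library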;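 also: B-score of integrated fluorescence ratio over time as area under calcium response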
TRPC4 sel inh 2 = mouse TRPC4 off-target activity of TRPC6 inhibitors, second screen. HEK293 TRPC4/MOR, membrane potential dye fluorescence; channel activated by saturating DAMGO dose. shares compounds with TRPC6 inhibitor. 42% of 920 active. AID 2776. inhibition, % at 10 µM;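 active = compounds whose fluorescence signal differed from control wells by over 3 SD, either direction, in both duplicate plates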
TRPC4 spec = mouse TRPC4 modulation by TRPC6 hits, confirmation, selectivity assay for TRPC6 inhibitor project, cell-based, HEK293 TRPC4/mu-opioid, membrane potential dye. shares compounds with TRPC6 inhibitor. 61% of 920 active. membrane potential fluorescence. activity change, negative = inhibition, % at 10 µM;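 active = rise or fall in signal beyond 3 SD of buffer-only wells in both replicate plates, either sign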;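 also: integrated kinetic ratio of fluorescence range over baseline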
HEK293 MPD ctr 2-1 = nonspecific membrane potential effects, parental HEK293, confirmation, counter-screen for TRPC6 inhibitor project, cell-based, second counter screen | signal change vs control, % at 10 µM | 31% of 920 active | parental HEK293 membrane potential dye fluorescence; maximal acetylcholine challenge after compound addition | shares compounds with TRPC6 inhibitor;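 active = membrane potential signal moving either way by over 3 SD of the maximum-effect control, in both duplicate plates, meaning non-specific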
HEK293 MPD ctr-1 = membrane potential modulation in parental HEK293, confirmation, counter-screen for TRPC6 inhibitor project, cell-based. shares compounds with TRPC6 inhibitor. parental HEK293 membrane potential dye fluorescence. membrane potential signal change, % at 10 µM. 60% of 920 active. AID 2780, 2010;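 active = membrane potential signal shifting up or down by more than 3 SD of buffer-only wells, on both duplicate plates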
HEK293 MPD ctr-2 = parental HEK293 membrane potential modulation, confirmation, counter-screen for TRPC6 modulator project, cell-based. shares compounds with TRPC6 inhibitor. membrane potential dye fluorescence. membrane potential signal change, % at 10 µM. 51% of 2,400 active. AID 488924, 2010;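 active = membrane potential signal moves up or down beyond 5 SD from buffer-only wells, on both duplicate plates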
HEK293 MPD ctr 2-2 = second check of TRPC6 modulator effects in parental HEK293 cells. shares compounds with TRPC6 inhibitor. membrane potential dye fluorescence; after compound, maximal acetylcholine stimulation. inhibition, % at 10 µM. 14% of 2,400 active. AID 488926;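 active = membrane potential signal drops by more than 5 SD from the mean control signal, in both duplicate plates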;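 also: plate controls were acetylcholine ECmax control wells for no effect and buffer only wells for full effect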
TRPC4 ctr mod = TRPC4 modulation by TRPC6 hit compounds, confirmation, selectivity assay for TRPC6 modulator project, cell-based, HEK293 TRPC4/mu-opioid, membrane potential dye, mouse. shares compounds with TRPC6 inhibitor. membrane potential fluorescence. percent change from control (negative = decrease, positive = increase), % at 10 µM. 69% of 2,400 active. AID 488927, 2010;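 active = membrane potential signal moved up or down beyond 5 SD of buffer control wells, in both duplicate plates, actives on both sides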;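 also: plate controls were assay buffer wells for no effect and DAMGO maximal-effect wells for full effect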
TRPC4 ctr inh 2 = mouse TRPC4 off-target activity of TRPC6 modulators, second screen | shares compounds with TRPC6 inhibitor | 55% of 2,400 active | HEK293 TRPC4/mu-opioid, membrane potential dye fluorescence; stimulated with maximal-effect DAMGO | inhibition, % at 10 µM;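 active = drop in membrane potential signal beyond 5 SD of the control wells in both duplicate plates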;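 also: TRPC4 counter screen for TRPC6 hits run under conditions tuned for TRPC6 not TRPC4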
TRPC6 block conf = mouse TRPC6 channel inhibitors, confirmation, HEK293 cells, membrane potential dye, duplicate | ACh-evoked depolarization | 43% of 3,300 active | inhibition, % at 10 µM | shares compounds with TRPC6 inhibitor | AID 488960, 2010;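 active = fluorescence ratio falls more than 5 SD below the full-stimulation control mean, in both duplicate runs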;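 also: integrated fluorescence ratio of peak minus minimum over baseline after agonist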
TRPC6 act confirm = mouse TRPC6 channel activators, confirmation, HEK293 cells, membrane potential dye, duplicate | activation, % at 10 µM | HEK293-TRPC6 membrane potential dye fluorescence, FDSS | shares compounds with TRPC6 inhibitor | 11% of 2,800 active | AID 488961, 2010;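 active = ratio signal rise beyond 5 SD above unstimulated control wells' mean, seen in both duplicate runs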;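 also: plate controls were buffer EC0 wells for no effect and acetylcholine ECmax response for full effect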
Starred values were filed as active, the others as inactive; i = inactive; · = not tested or not shown.

SMILES	TRPC6 inhibitor	TRPC4 agonist	TRPC4 block	TRPC6 activator	TRPC4 potent	HEK293 MPD ctr-2	HEK293 MPD ctr 2-2	TRPC4 ctr mod	TRPC4 ctr inh 2	TRPC6 block conf	TRPC6 act confirm	others
CN(C)c1nc(F)c(F)c(S(=O)(=O)c2ccccc2)c1F	-5.26*	i	i	i	i	i	i	i	i	i	i
C#CCn1cnc2c(oc3ccccc32)c1=O	-5.03*	i	i	i	i	i	i	i	i	i	i
O=[N+]([O-])c1cc(Cl)ccc1N1CCCCC1	i	i	i	i	i	·	·	·	·	·	·
CCOc1ccc(NC(=O)COC(=O)C23CC4CC(CC(C4)C2)C3)c([N+](=O)[O-])c1	i	i	i	i	i	·	·	·	·	·	·
N/C(=N\OC(=O)C1CC1)c1ccc([N+](=O)[O-])s1	i	i	i	i	i	·	·	·	·	·	·
O=C(CSCc1cnn(-c2ccccc2)c1-n1cccc1)NCc1ccccn1	-6.28*	i	i	i	i	i	i	11.0%*	i	i	·
COC(=O)C(N)Cc1ccc(O)c(O)c1 (stereo not drawn)	i	i	i	i	i	·	·	·	·	·	·
O=C1N(CN2CCOCC2)c2ccccc2C12OCC(CCl)O2 (stereo not drawn)	i	i	i	i	i	·	·	·	·	·	·
CCOC(=O)c1[nH]n(-c2ccc(Cl)cc2)c(=O)c1C	-7.77*	i	i	i	i	·	·	·	·	i	i	TRPC4 sel inh 2=i;TRPC4 spec=i;HEK293 MPD ctr 2-1=i;HEK293 MPD ctr-1=i
Cc1cc(C[n+]2ncsc2N)c2ncccc2c1	i	i	i	i	i	·	·	·	·	·	·
COC(=O)CSc1ccsc1C(=O)O	i	i	i	i	i	·	·	·	·	·	·
N=c1n(CCN2CCCC2)c2ccccc2n1CC(O)c1ccc(Cl)c(Cl)c1 (stereo not drawn)	-5.8*	i	i	i	i	i	i	i	47.0%*	52.5%*	i
O=C(NC12CC3CC(CC(C3)C1)C2)c1ccc([N+](=O)[O-])o1	i	i	i	i	i	·	·	·	·	·	·
COc1ccc(-n2c(-c3ccc(Cl)cc3)c[n+]3c2CCc2ccccc2-3)cc1	-5.1*	i	i	i	i	-123.0%*	i	-17.0%*	42.5%*	i	i
CCN(CC)CCCNc1oc(-c2ccc(OC)c(OC)c2)nc1C#N	-6.38*	i	i	i	i	i	i	i	i	46.5%*	i
Cc1ccc2nc3c(cc(C(=O)NC4CCCCC4)c(=N)n3C3CCCCC3)c(=O)n2c1	-7.81*	i	i	i	i	-132.5%*	i	-31.0%*	43.0%*	36.5%*	i
O=C(CSc1nnc(-c2ccco2)n1Cc1ccccc1)OC1CCCCC1	i	i	i	11.8*	i	382.5%*	i	53.0%*	52.0%*	i	86.0%*
O=C(O)CCCCCCCCc1cn(CCc2c[nH]c3ccccc23)nn1	i	i	i	i	i	·	·	·	·	·	·
O=[N+]([O-])c1ccccc1S(=O)(=O)N1CCCC(C(F)(F)F)C1 (stereo not drawn)	-5.09*	i	i	i	i	i	i	i	i	i	i
Nc1ccccc1Oc1ccc2ccccc2c1	i	i	i	i	i	·	·	·	·	·	·
COc1ccc(C(=O)C2CCCN(Cc3cccn3-c3ccc(Cl)cn3)C2)c(OC)c1 (stereo not drawn)	-5.79*	i	i	i	i	134.5%*	i	14.5%*	89.0%*	53.0%*	·
CCN(CC)CCn1c(NC(=O)c2ccc(Cl)cc2)nc2ccccc21	i	i	i	i	i	·	·	·	·	·	·
COc1ccc(OC2CCN(S(=O)(=O)c3ccc(F)cc3)CC2)cc1	i	i	i	i	i	·	·	·	·	·	·

Screening results: PubChem, Johns Hopkins Ion Channel Center
